Results pooled from the literature.
Protocols differ between the studies behind these lines.
Target: Calcium/calmodulin-dependent protein kinase kinase 1 (CAMKK1, Homo sapiens, UniProt Q8N5S9)

effect on | action | method | concentration | measurement | result | Compound
binding |  | competition with immobilised ligand | 1 µM | remaining binding | 96% | O=c1nc(-c2ccccn2)sc2ccccc12
target engagement in cells | inhibitor | chemoproteomics | 20 mM | inhibition | 20.6% | CCCCNc1ncc2c(-c3ccc(F)cc3)nn(C[C@H]3CC[C@H](N)CC3)c2n1
thermal stability |  | DSF | 10 µM | ΔTm | 0.7 °C | Cn1c2c(Cl)c(Cl)ccc2c2cc(N)[nH]c(=O)c21
enzyme activity | inhibitor | radiometric | 1 µM | remaining activity | 88% | CC(C)(C)c1nc2c(s1)c1nc(N)ncc1c1ccc(NS(=O)(=O)c3c(F)cccc3F)c(F)c12
cell-free assay | inhibitor |  | 20 µM | remaining signal | 28% | Nc1ncnc2occ(-c3ccc(NC(=O)Nc4cc(C(F)(F)F)ccc4F)cc3)c12
cell-free assay |  |  | 0.5 µM | remaining signal | 84.8% | COc1cc(Nc2c(C#N)cnc3cc(OCCCN4CCN(C)CC4)c(OC)cc23)c(Cl)cc1Cl
thermal stability |  | DSF | 10 µM | ΔTm | -0.1 °C | CCN1CCC2(CC1)NC(=O)c1c(c3ccc(Cl)c(Cl)c3n1C)C2C#N (racemic)
cell-free assay |  | competition with immobilised ligand | 1 µM | remaining binding | 100% | Cc1nccc(COC(=O)N2C[C@@H]3[C@@H](CNC(=O)c4ccc5[nH]nnc5c4)[C@@H]3C2)n1
cell-free assay |  |  | 0.5 µM | remaining signal | 86.7% | N#CCCc1ccc2c(c1)-c1[nH]c3ccc([N+](=O)[O-])cc3c1CC(=O)N2
thermal stability |  | DSF | 10 µM | ΔTm | 1.2 °C | Cn1c2c(c3ccc(Cl)c(Cl)c31)C(C#N)C1(CCOCC1)NC2=O (stereo not shown)
cell-free assay |  | competition with immobilised ligand | 1 µM | remaining binding | 90% | CN(c1ccnc(CNc2nc(Nc3ccc4c(c3)CC(=O)N4)ncc2C(F)(F)F)n1)S(C)(=O)=O
target engagement in cells | inhibitor | chemoproteomics | 20 mM | inhibition | -24.9% | COc1cccc2c(NCc3ccccc3)nc(-n3c(N)nc4ccccc43)nc12
enzyme activity | inhibitor |  | 1 µM | inhibition | 3% | CN1CC(Oc2cnc(C#N)cc2-c2ccn3nc(NC(=O)C4CC4)cc3c2)C1
enzyme activity | inhibitor |  | 1 µM | remaining activity | 91.8% | CC(C)(O)[C@H]1CC[C@H](Nc2ccc3ncc(-c4cccc(C(F)(F)F)c4)n3n2)CC1
enzyme activity | inhibitor |  | 23.5 nM | remaining activity | 85% | Cc1ccc(C(=O)Nc2ccc(CN3CCN(C)CC3)c(C(F)(F)F)c2)cc1C#Cc1cnc2cccnn12
cell-free assay |  | competition with immobilised ligand | 1 µM | remaining binding | 100% | CC1=C(C#N)C(c2ccc3c(c2)c(NC(=O)c2ccccc2C)nn3C)C(C#N)=C(C)N1
enzyme activity | inhibitor |  | 5 µM | remaining activity | 130% | O=C(Nc1cnn(-c2csc(C(=O)NC3COC3)c2)c1)Nc1ccccc1Cl
cell-free assay |  | competition with immobilised ligand | 1 µM | remaining binding | 100% | COc1ccc2c(c1)O[C@H](c1ccc(OC)c(OC)c1)C[C@@H]2NC(=O)C1(c2ccc3c(c2)OC(F)(F)O3)CC1
cell-free assay |  |  | 0.5 µM | remaining signal | 86.4% | Nc1nc(Nc2ccc(S(N)(=O)=O)cc2)nn1C(=O)c1c(F)cccc1F
